As a reminder, the IC50 is the concentration at which inhibition is half-maximal. One may read the Ki as a measure of affinity in units of concentration, obtained from inhibition or displacement. For orientation: kinact means the rate constant of inactivation at saturating inhibitor.

Each structure is given as a SMILES string.

Data set [1] has as its target T1, Amine oxidase [flavin-containing] A (Homo sapiens, UniProt P21397).
T1 sequence (P21397 whole entry): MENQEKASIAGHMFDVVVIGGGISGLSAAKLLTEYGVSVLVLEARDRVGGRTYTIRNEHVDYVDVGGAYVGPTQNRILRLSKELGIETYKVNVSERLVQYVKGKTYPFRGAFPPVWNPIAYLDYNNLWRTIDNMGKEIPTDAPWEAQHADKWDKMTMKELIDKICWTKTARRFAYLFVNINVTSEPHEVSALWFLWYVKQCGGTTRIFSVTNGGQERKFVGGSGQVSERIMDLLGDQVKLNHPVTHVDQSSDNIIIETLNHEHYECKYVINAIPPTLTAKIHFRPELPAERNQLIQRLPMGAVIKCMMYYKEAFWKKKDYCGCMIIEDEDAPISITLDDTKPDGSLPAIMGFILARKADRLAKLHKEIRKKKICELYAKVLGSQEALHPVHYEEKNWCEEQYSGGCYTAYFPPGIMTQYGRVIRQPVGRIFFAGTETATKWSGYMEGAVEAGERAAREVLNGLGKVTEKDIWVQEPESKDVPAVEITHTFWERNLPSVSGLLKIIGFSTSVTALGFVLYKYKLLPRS
As to the kind of experiment: Inhibition of human recombinant MAOA expressed in insect cells assessed as oxidation of kynuramine substrate measured after additional substrate added after 90 mins incubation. Particulars: 1.5 h; call rule not given here.

Data set [2] has as its target T2, Amine oxidase [flavin-containing] B (Homo sapiens, UniProt P27338).
T2 sequence (P27338 whole entry): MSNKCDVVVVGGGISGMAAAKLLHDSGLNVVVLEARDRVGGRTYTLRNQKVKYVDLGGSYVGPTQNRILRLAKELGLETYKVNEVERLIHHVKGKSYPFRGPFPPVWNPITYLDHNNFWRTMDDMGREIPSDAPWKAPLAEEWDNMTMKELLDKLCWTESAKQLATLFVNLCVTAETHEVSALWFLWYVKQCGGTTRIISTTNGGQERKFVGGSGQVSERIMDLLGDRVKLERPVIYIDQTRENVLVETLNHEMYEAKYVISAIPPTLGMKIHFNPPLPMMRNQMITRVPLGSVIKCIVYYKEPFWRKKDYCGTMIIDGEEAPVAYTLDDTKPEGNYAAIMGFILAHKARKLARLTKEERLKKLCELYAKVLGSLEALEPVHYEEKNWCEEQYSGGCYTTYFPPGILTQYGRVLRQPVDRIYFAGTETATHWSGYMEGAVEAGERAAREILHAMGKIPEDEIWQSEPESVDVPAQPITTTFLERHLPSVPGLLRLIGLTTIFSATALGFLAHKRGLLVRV
Briefly: Inhibition of human recombinant MAOB expressed in insect cells using benzylamine hydrochloride as substrate after 30 mins. An outline of the steps: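 Human recombinant MAO-B (0.01 mg/mL) in 0.1 M isotonic phosphate buffer pH 7.4, inhibitor 0–7000 µM, benzylamine 1000 µM final, 30 min at 37 °C. Stopped with perchloric acid; benzaldehyde measured by reverse-phase HPLC with UV 254 nm. IC50 from sigmoidal log dose–response fit; triplicate, mean ± SD.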

A further data set is filed under the species Homo sapiens. Briefly: Selectivity index, ratio of IC50 for human recombinant MAOB to IC50 for human recombinant MAOA. An outline of the steps: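 MAO-A (0.005 mg/mL; 150 μM kynuramine, 60 min, 37 °C, […]) and MAO-B (0.01 mg/mL; 1000 μM benzylamine, 30 min, 37 °C, perchloric acid stop, benzaldehyde by HPLC-UV at 254 nm) in isotonic 0.1 M phosphate pH 7.4. Inhibitor 0–7000 μM. IC50s from sigmoidal log curves in triplicate. SI = MAO-B IC50 / MAO-A IC50.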

For data set [3], the target named is T1, Amine oxidase [flavin-containing] A. As to the kind of experiment: Inhibition of human recombinant MAOA expressed in insect cells using kynuramine substrate after 60 mins.
The target is the same in data set [4]. As to the kind of experiment: Inhibition of human recombinant MAOA expressed in insect cells assessed as oxidation of kynuramine substrate at 5 uM measured after additional substrate added after 90 mins incubation. Particulars: 1.5 h. The essentials:
(§1)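 Time course of kynuramine oxidation by recombinant human MAO-A at 37 °C in isotonic 0.1 M phosphate pH 7.4 with or without inhibitor. A second portion of substrate (150 μM kynuramine) was added at 90 min and fresh enzyme at 120 min, with product formation followed throughout.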

For data set [5] the target is unchanged. Briefly: Inhibition of human recombinant MAOA expressed in insect cells assessed as oxidation of kynuramine substrate at 5 uM up to 90 mins. To be noted: 1.5 h. The essentials:
as §1

For data set [6] the target is unchanged. As to the kind of experiment: Noncompetitive inhibition of human recombinant MAO-A assessed as dissociation constant for enzyme-inhibitor complex by Lineweaver-Burk plot analysis.
Data set [7] has the same target. As to the kind of experiment: Inhibition of human recombinant MAOA expressed in insect cells assessed as formation of 4-hydroxyquinoline at 5 uM preincubated for 1 hr before kynuramine substrate measured after 1 hr in presence of sodium borohydride. The essentials:
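MAO-A (0.005 mg/mL) preincubated 60 min at 37 °C with inhibitor in isotonic 0.1 M phosphate pH 7.4. NaBH4 (5 μL of 300 mM stock in water) then added and the mix held 15 min at 0 °C. It was dialyzed overnight at 0 °C, then read at 310 nm with 150 μM kynuramine over 60 min at 37 °C. Controls without inhibitor also got borohydride. n = 3.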

For data set [8] the target is unchanged. As to the kind of experiment: Time dependent inhibition of human recombinant MAOA expressed in insect cells using kynuramine as substrate at 5 uM preincubated up to 40 mins before kynuramine substrate addition. The essentials: (§2)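 Recombinant human MAO-A preincubated at 37 °C with inhibitor (2–5 μM) or buffer control for 0, 10, 20, 30 or 40 min before kynuramine (150 μM) was added. Activity read after 30 min as % of control, n = 3. Kitz–Wilson slope replot: Ki from reciprocal of x-intercept, kinact from reciprocal of y-intercept.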

For data set [9], the target named is T3, MAO-A (amine oxidase [flavin-containing] A) (Homo sapiens, UniProt P21397).
T3 sequence (P21397 whole entry): T1 sequence (P21397 whole entry)
As to the kind of experiment: Irreversible inhibition of human recombinant MAOA expressed in insect cells using kynuramine as substrate by Kitz-Wilson plot analysis. Particulars: probe kynuramine. An outline of the steps:
as §2

Data set [10] concerns the target T1, Amine oxidase [flavin-containing] A. Briefly: Inhibition of human recombinant MAOA expressed in insect cells assessed as formation of 4-hydroxyquinoline at 5 uM preincubated for 1 hr before kynuramine substrate measured after 12 hrs of dialysis. The essentials: (§3)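 MAO-A (0.005 mg/mL) in 0.1 M sodium phosphate pH 7.4 made isotonic with NaCl, preincubated 1 h at 37 °C without substrate with inhibitor (final volume 1 mL), then dialyzed overnight at 0 °C against 250 mL buffer. Activity in dialysate read as product formation at 310 nm with 150 μM kynuramine over 60 min at 37 °C. 4-Hydroxyquinoline quantified by calibration curve. Means ± SD, n = 3.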

The target is the same in data set [11]. As to the kind of experiment: Noncompetitive inhibition of human recombinant MAO-A assessed as dissociation constant for enzyme-inhibitor-substrate complex by Lineweaver-Burk plot analysis.
Data set [12] has the same target. Briefly: Inhibition of human recombinant MAOA expressed in insect cells assessed as oxidation of kynuramine substrate at 5 uM measured after additional enzyme added after 120 mins incubation. Particulars: 2 h. The essentials:
as §1

Data set [13] has the same target. As to the kind of experiment: Inhibition of human recombinant MAOA expressed in insect cells using kynuramine as substrate by Kitz-Wilson plot analysis. The essentials: as §2
Data set [14] has the same target. As to the kind of experiment: Inhibition of human recombinant MAOA expressed in insect cells assessed as formation of 4-hydroxyquinoline at 0.5 uM preincubated for 1 hr before kynuramine substrate measured after 12 hrs of dialysis. The essentials: as §3

Regarding `Clc1ccc(CCN2CC=CCC2)c(Cl)c1`, the “inhibition (INH)” value in data set [1] is reported as “Not Active”. Besides, the IC50 in data set [2] came to 67.2 µM; in [3], 6.1 µM. In addition, the Ratio IC50 in the data set filed under Homo sapiens stood at 11.1.

As to `C1=CCN(Cc2ccccc2)CC1`, the “inhibition (INH)” value in data set [1] is given as “Not Active”. Also, the IC50 in data set [2] is 6540 µM; in [3] it was 157 µM. In addition, in the data set filed under Homo sapiens, the Ratio IC50 came to 41.6.

As for `Clc1ccc(OCCCN2CC=CCC2)c(Cl)c1`, the “inhibition (INH)” value in data set [4], in data set [5], in data set [7], in data set [10] and in data set [12] was “Active” each time. Further, the IC50 in [2] is 66.4 µM; in data set [3] it was 2.6 µM. For the same compound, the values for the Ki in data set [6], in data set [11] and in [13] were 2.2 µM, 0.9 µM and 7.4 µM, respectively. Moreover, the Ratio IC50 in the data set listed under Homo sapiens is 25.4. In addition, in [8], the TDI entry was “Active”. The kinact in [9] was 0.002 s⁻¹.

`COc1ccc(CCN2CC=CCC2)cc1OC`: the “inhibition (INH)” value in data set [1] is “Not Active”. Moreover, the IC50 is 1360 µM in data set [2] and 111 µM in [3]. For the same compound, the Ratio IC50 in the data set listed under Homo sapiens amounted to 12.3.

On to `C#CCN(C)CCCOc1ccc(Cl)cc1Cl` [CLORGILINE], for which the “inhibition (INH)” value in [14] is recorded as “Active”.

Regarding `Fc1ccc(CCN2CC=CCC2)cc1`, the “inhibition (INH)” value in data set [1] is reported as “Not Active”. The IC50 in [2] was found to be 5270 µM; in data set [3] it was 27.3 µM. The Ratio IC50 in the data set listed under Homo sapiens worked out at 193.

(Values after ChEMBL document CHEMBL1938394, “Time-dependent slowly-reversible inhibition of monoamine oxidase A by N-substituted 1,2,3,6-tetrahydropyridines” (Bioorg Med Chem, 2011).)
